Values after ≈ are worked out from the molar mass of the structure shown.
Tests used:
Enterovirus [1] = experiment: Lowest concentration to reduce viral effect by 50% or more against Rhinovirus (RV)-1A; type: functional
In short: (§1)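 HeLa monolayers were seeded at (1.0-1.3) × 10^5 cells/well, grown 24 h at 36 °C in 5% CO2 to 60–75% cover, then refed with maintenance medium (1-2% heat-inactivated FCS) containing two-fold serial compound dilutions made from a 200 μg/mL stock in Me2SO/medium, with final Me2SO ≤0.1%. Cells were challenged with 10-100 TCID50 virus, and CPE was read microscopically at 48 and 72 h. MIC50 was the lowest concentration giving ≥50% CPE reduction versus virus control. Cytotoxicity was the lowest concentration causing cell death, a growth change or a morphology change in uninfected cultures.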

HeLa = experiment: Cytotoxicity concentration in HeLa cells; type: cell-based; conditions: human; in short: as §1
Enterovirus [2] = experiment: Lowest concentration to reduce viral effect by 50% or more against Rhinovirus (RV)-2; type: functional; in short: as §1
Coxsackievirus [3] = experiment: Lowest concentration to reduce viral effect by 50% or more against coxsackie virus A21; type: functional; in short: as §1
Enterovirus [4] = experiment: Ratio of the MIC50 of 6-(4-Nitro-phenoxy)-nicotinonitrile compared to compound obtained in the same test for Rhinovirus (RV)-2; type: functional
In short: (§2)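 Relative activity was calculated as the MIC50 of the positive control 5-cyano-2-(4-nitrophenoxy)pyridine divided by the MIC50 of the test compound. Both were measured in parallel in the same HeLa CPE test (48/72 h microscopic reading) against RV-1A, RV-2 or coxsackievirus A21.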

Coxsackievirus [5] = experiment: Ratio of the MIC50 of 6-(4-Nitro-phenoxy)-nicotinonitrile compared to compound obtained in the same test for coxsackie A21; type: functional; in short: as §2
Enterovirus [6] = experiment: Ratio of the MIC50 of 6-(4-Nitro-phenoxy)-nicotinonitrile compared to compound obtained in the same test for Rhinovirus (RV)-1A; type: functional; in short: as §2

SMILES	MIC50 (Enterovirus [1])	Toxicity (HeLa)	MIC50 (Enterovirus [2])	MIC50 (Coxsackievirus [3])	Relative activity (Enterovirus [4])	Relative activity (Coxsackievirus [5])	Relative activity (Enterovirus [6])
COc1ccccc1Oc1ccc([N+](=O)[O-])cc1C#N	9.2 µM (≈ 2.49 µg/mL)	18.5 µM	9.2 µM (≈ 2.49 µg/mL)	18.5 µM (≈ 5 µg/mL)			
N#Cc1cc(Oc2ccc(Cl)c(Cl)c2)ccc1[N+](=O)[O-]		162 µM	16.2 µM (≈ 5.01 µg/mL)	16.2 µM (≈ 5.01 µg/mL)	1.2	1.2	
O=C(O)c1cc([N+](=O)[O-])ccc1Oc1ccc(Cl)c(Cl)c1	19 µM (≈ 6.23 µg/mL)	305 µM	38.1 µM (≈ 12.5 µg/mL)	76.2 µM (≈ 25 µg/mL)	1.4	0.34	2.7
CC(=O)c1ccc(Oc2ccc(C#N)cn2)cc1	210 µM (≈ 50 µg/mL)	420 µM		53 µM (≈ 12.6 µg/mL)		0.02	
N#Cc1cc(Cl)ccc1Oc1ccc(Cl)c(Cl)c1	> 334 µM	> 334 µM	> 334 µM	1 µM (≈ 0.299 µg/mL)		5.2	
Clc1ccc(Oc2ccc(Br)cn2)cc1Cl	4 µM (≈ 1.28 µg/mL)	78 µM	16 µM (≈ 5.1 µg/mL)	4 µM (≈ 1.28 µg/mL)	1.6	6.5	6.5
COc1ccc(Oc2ccc([N+](=O)[O-])cc2C#N)cc1OC	> 167 µM	> 167 µM	20.7 µM (≈ 6.22 µg/mL)	10.3 µM (≈ 3.09 µg/mL)	0.63	1.3	
Clc1ccc(Oc2ccc(Cl)c(Cl)c2)cc1	22.8 µM (≈ 6.24 µg/mL)	91 µM	45.6 µM (≈ 12.5 µg/mL)	9.1 µM (≈ 2.49 µg/mL)		1.4	2.3
CS(=O)(=O)c1ccc(Oc2ccccc2Cl)cc1	88 µM (≈ 24.9 µg/mL)	88 µM	44.2 µM (≈ 12.5 µg/mL)	11 µM (≈ 3.11 µg/mL)		1.2	
N#Cc1ccc(Oc2ccccc2)nc1	64 µM (≈ 12.6 µg/mL)	676 µM		64 µM (≈ 12.6 µg/mL)		0.81	0.4
CS(=O)(=O)c1ccc(Oc2ccc([N+](=O)[O-])cc2C#N)cc1	> 314 µM	> 314 µM	39.3 µM (≈ 12.5 µg/mL)	2 µM (≈ 0.637 µg/mL)	1.3	2.6	
O=S(=O)(c1ccc(Oc2ccc(Cl)c(Cl)c2)cc1)C(F)(F)F	33.7 µM (≈ 12.5 µg/mL)	> 135 µM	16.8 µM (≈ 6.24 µg/mL)		1.5		0.39
CC(=O)c1ccc(Oc2ccc(S(C)(=O)=O)cc2)cc1	86.2 µM (≈ 25 µg/mL)	172 µM	8.6 µM (≈ 2.5 µg/mL)	17.2 µM (≈ 4.99 µg/mL)	3	0.769	
CS(=O)(=O)c1ccc(Oc2cccc(Cl)c2)cc1		88 µM	22.1 µM (≈ 6.25 µg/mL)	22.1 µM (≈ 6.25 µg/mL)	1.2	0.59	
N#Cc1cc(N)ccc1Oc1ccc(Cl)c(Cl)c1	4.5 µM (≈ 1.26 µg/mL)	9 µM	9 µM (≈ 2.51 µg/mL)	2.2 µM (≈ 0.614 µg/mL)		11.8	
CS(=O)(=O)c1ccc(Oc2ccc(Cl)c(Cl)c2)c(N)c1	15 µM (≈ 4.98 µg/mL)	19 µM	18.7 µM (≈ 6.21 µg/mL)	18.7 µM (≈ 6.21 µg/mL)			
O=S(=O)(O)c1ccc(Oc2ccc(Cl)c(Cl)c2)nc1	20 µM (≈ 6.4 µg/mL)	312 µM	> 312 µM	312 µM (≈ 99.9 µg/mL)			1.3
CS(=O)(=O)c1ccnc(Oc2ccc(Cl)c(Cl)c2)c1	79 µM (≈ 25.1 µg/mL)	157 µM	79 µM (≈ 25.1 µg/mL)	5 µM (≈ 1.59 µg/mL)		10.4	
CS(=O)(=O)c1ccc(Oc2ccc(Cl)c(Cl)c2)c([N+](=O)[O-])c1	> 267 µM	> 267 µM	16.7 µM (≈ 6.05 µg/mL)	> 267 µM	3.1		
C[S+]([O-])c1ccc(Oc2ccc(Cl)c(Cl)c2)nc1 (configuration not stated)	2 µM (≈ 0.604 µg/mL)	83 µM	4 µM (≈ 1.21 µg/mL)	83 µM (≈ 25.1 µg/mL)	3.3		6.5
CS(=O)(=O)c1ccc(Oc2ccc(C(=O)c3ccccc3)cc2)cc1	> 284 µM	> 284 µM	142 µM (≈ 50 µg/mL)	0.88 µM (≈ 0.31 µg/mL)		5.9	
O=[N+]([O-])c1ccc(Oc2ccc(Cl)c(Cl)c2)c([N+](=O)[O-])c1	> 304 µM	19 µM	> 304 µM	19 µM (≈ 6.25 µg/mL)			

SMILES	MIC50 (Enterovirus [1])	Toxicity (HeLa)	MIC50 (Enterovirus [2])	MIC50 (Coxsackievirus [3])	Relative activity (Enterovirus [4])	Relative activity (Coxsackievirus [5])	Relative activity (Enterovirus [6])
N#Cc1cc([N+](=O)[O-])ccc1Oc1ccccc1C(F)(F)F	> 324 µM	32 µM	3.9 µM (≈ 1.2 µg/mL)	32 µM (≈ 9.86 µg/mL)	3.3		
CS(=O)(=O)c1ccc(Oc2ccc([N+](=O)[O-])cc2)cc1	42.7 µM (≈ 12.5 µg/mL)	171 µM	21.3 µM (≈ 6.25 µg/mL)	0.85 µM (≈ 0.249 µg/mL)	2.4	6.1	1.2
N#Cc1ccccc1Oc1ccc(Cl)c(Cl)c1	> 379 µM	379 µM	> 379 µM	23.7 µM (≈ 6.26 µg/mL)		1.1	
N#Cc1cc([N+](=O)[O-])ccc1Oc1ccc(C(=O)c2ccccc2)cc1	> 291 µM	> 291 µM	> 291 µM	36.3 µM (≈ 12.5 µg/mL)		1.4	
CS(=O)(=O)c1cccnc1Oc1ccc(Cl)c(Cl)c1	79 µM (≈ 25.1 µg/mL)	157 µM	157 µM (≈ 50 µg/mL)	157 µM (≈ 50 µg/mL)			
N#Cc1cc([N+](=O)[O-])ccc1Oc1ccc(Cl)cc1	1.4 µM (≈ 0.385 µg/mL)	> 364 µM	2.8 µM (≈ 0.769 µg/mL)	3.6 µM (≈ 0.989 µg/mL)	9.3	7.2	18.5
O=S(=O)(c1ccccc1)c1ccc(Oc2ccc(Cl)c(Cl)c2)cc1	1.6 µM (≈ 0.607 µg/mL)	3.3 µM	1.6 µM (≈ 0.607 µg/mL)	1.6 µM (≈ 0.607 µg/mL)			
Cc1ccc(Oc2ccc([N+](=O)[O-])cc2C#N)cc1	5.1 µM (≈ 1.3 µg/mL)	39 µM	5.1 µM (≈ 1.3 µg/mL)	2.4 µM (≈ 0.61 µg/mL)	2	2.2	4.1
CS(=O)(=O)c1ccc(Oc2ccc(O)cc2)cc1	94.7 µM (≈ 25 µg/mL)	95 µM	94.7 µM (≈ 25 µg/mL)	> 189 µM			
COc1ccc(Oc2ccc(S(C)(=O)=O)cc2)cc1	22.5 µM (≈ 6.26 µg/mL)	> 180 µM	45 µM (≈ 12.5 µg/mL)	90 µM (≈ 25 µg/mL)	0.58	0.29	0.58
CSc1ccc(Oc2ccc([N+](=O)[O-])cc2C#N)cc1	> 350 µM	350 µM	21.8 µM (≈ 6.24 µg/mL)	0.87 µM (≈ 0.249 µg/mL)	2.4	6	
CS(=O)(=O)c1ccc(Oc2ccc(C#N)cc2)cc1		183 µM	45.8 µM (≈ 12.5 µg/mL)	11.4 µM (≈ 3.12 µg/mL)	0.56	2.3	
N#Cc1cc([N+](=O)[O-])ccc1Oc1cc(Cl)cc(Cl)c1	16.2 µM (≈ 5.01 µg/mL)	> 65 µM	8.1 µM (≈ 2.5 µg/mL)	16.2 µM (≈ 5.01 µg/mL)	1.6	0.8	1.6
N#Cc1ccc(Oc2ccc(Cl)c(Cl)c2)c(C#N)c1	> 173 µM	> 173 µM	10.7 µM (≈ 3.09 µg/mL)	10.7 µM (≈ 3.09 µg/mL)	2.4	3.1	
N#Cc1ccc(Oc2ccc(F)cc2)nc1	34 µM (≈ 7.28 µg/mL)	250 µM		69 µM (≈ 14.8 µg/mL)		1.7	3.3
CS(=O)(=O)c1ccc(Oc2ccc(Cl)c(Cl)c2)c(C#N)c1	> 292 µM	292 µM	18.3 µM (≈ 6.26 µg/mL)	> 292 µM	2.8		
Nc1ccc(Oc2ccc(Cl)c(Cl)c2)nc1	5 µM (≈ 1.28 µg/mL)	88 µM		98 µM (≈ 25 µg/mL)			4.1
CS(=O)(=O)c1cccc(Oc2ccc(Cl)c(Cl)c2)n1	10 µM (≈ 3.18 µg/mL)	157 µM	39 µM (≈ 12.4 µg/mL)	157 µM (≈ 50 µg/mL)	0.66		2.6
CC(=O)Nc1ccc(Oc2ccc(Cl)c(Cl)c2)c(C#N)c1	3.7 µM (≈ 1.19 µg/mL)	62 µM	3.7 µM (≈ 1.19 µg/mL)	15.6 µM (≈ 5.01 µg/mL)	3.5	1.7	3.5
Cc1cc(Oc2ccc(Cl)c(Cl)c2)ccc1S(C)(=O)=O	15.7 µM (≈ 5.2 µg/mL)	> 151 µM		> 151 µM	1.4		1.7
N#Cc1cccc(Oc2ccc(Cl)c(Cl)c2)n1	94 µM (≈ 24.9 µg/mL)	378 µM	> 378 µM	23.5 µM (≈ 6.23 µg/mL)		0.91	0.28
CC(=O)c1ccc(Oc2ccc(Cl)c(Cl)c2)cc1	2.2 µM (≈ 0.619 µg/mL)	49 µM	2.2 µM (≈ 0.619 µg/mL)		11.8		11.8

— ChEMBL document CHEMBL1123507, “Antipicornavirus activity of substituted phenoxybenzenes and phenoxypyridines” (J Med Chem, 1986)
